From ChEMBL document CHEMBL2203196, “Synthesis, antiproliferative and apoptotic activities of N-(6(4)-indazolyl)-benzenesulfonamide derivatives as potential anticancer agents” (Eur J Med Chem, 2012)
Active and inactive are the calls of the source. No cut-off for these calls is given here.

Assays:
P388 [1] = assay: Induction of apoptosis in mouse P388 cells assessed as change in nuclear morphology at 0.97 to 957 uM after 3 days by DAPI staining-based fluorescence microscopy relative to control; format: functional
Method in brief: (§1)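 Cells plated at 5000–10000/well, left 6–8 h, then treated at MTT-derived IC₅₀ or IC₉₀; washed in cold PBS, fixed in 70% ethanol at 4 °C, stained with DAPI just before microscopy; percent apoptotic segmented nuclei scored against untreated controls; mean ± SD of 4–6 data.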

P388 [2] = assay: Cytotoxicity against mouse P388 cells after 72 hrs by MTT assay; format: functional, cell-based; conditions: P388, 72 h
Method in brief: (§2)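 Cells plated at 900–1800/well for exponential growth, centrifuged 275 g 2 min, left 6–8 h, then exposed 72 h to at least 5 concentrations (1:10 serial dilutions) in duplicate; MTT read-out; IC₅₀ from single concentration–response curves; mean ± SD of 3–9 experiments.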

A2780 [3] = assay: Upregulation of p53 expression in human A2780 cells at IC50 after 24 hrs by Western blot analysis; format: functional, cell-based
Method in brief: (§3)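 A2780 cells treated at IC₅₀ and harvested at 24, 48, 72 h; lysed 30 min at 4 °C in 1% Triton X-100, 0.15 M NaCl, 10 mM Tris pH 7.4 with protease inhibitors; Bradford protein assay; 50 µg protein resolved on 12% SDS-PAGE, transferred to nitrocellulose, Ponceau S loading check, blocked overnight 2% BSA in TBST at 4 °C, probed for p53 or bax.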

A2780 [4] = assay: Upregulation of Bax expression in human A2780 cells at IC50 after 48 hrs by Western blot analysis; format: functional, cell-based; method in brief: as §3
A2780 [5] = assay: Induction of apoptosis in human A2780 cells assessed as change in nuclear morphology at IC50 after 3 days by DAPI staining-based fluorescence microscopy relative to control; format: functional; method in brief: as §1
A2780 [6] = assay: Cytotoxicity against human A2780 cells after 72 hrs by MTT assay; format: functional, cell-based; conditions: A2780, 72 h; method in brief: as §2
A2780 [7] = assay: Induction of apoptosis in human A2780 cells assessed as change in nuclear morphology at 0.97 to 957 uM after 3 days by DAPI staining-based fluorescence microscopy relative to control; format: functional; method in brief: as §1
A2780 [8] = assay: Cell cycle arrest in human A2780 cells assessed as cells with > 4n chromosomes at 6.8 to 102.3 uM after 72 hrs by propidium iodide staining-based FACS flow cytometry; format: functional
A2780 [9] = assay: Cell cycle arrest in human A2780 cells assessed as accumulation at G2/M phase at 6.8 to 102.3 uM after 72 hrs by propidium iodide staining-based FACS flow cytometry (reference value: 23.1 +/- 2.5 %); format: functional
A549 [10] = assay: Induction of apoptosis in human A549 cells assessed as change in nuclear morphology at IC50 after 3 days by DAPI staining-based fluorescence microscopy relative to control; format: functional; method in brief: as §1
A2780 [11] = assay: Cell cycle arrest in human A2780 cells assessed as accumulation at S phase at 6.8 to 102.3 uM after 72 hrs by propidium iodide staining-based FACS flow cytometry (reference value: 25.9 +/- 4.7 %); format: functional
A2780 [12] = assay: Cell cycle arrest in human A2780 cells assessed as accumulation at G0/G1 phase at 6.8 to 102.3 uM after 72 hrs by propidium iodide staining-based FACS flow cytometry (reference value: 51 +/- 6.2 %); format: functional
A2780 [13] = assay: Cell cycle arrest in human A2780 cells assessed as accumulation at S phase at IC50 after 72 hrs by propidium iodide staining-based FACS flow cytometry (reference value: 25.9 +/- 4.7 %); format: functional
A549 [14] = assay: Induction of apoptosis in human A549 cells assessed as change in nuclear morphology at 0.97 to 957 uM after 3 days by DAPI staining-based fluorescence microscopy relative to control; format: functional; method in brief: as §1
P388 [15] = assay: Induction of apoptosis in mouse P388 cells assessed as change in nuclear morphology at IC50 after 3 days by DAPI staining-based fluorescence microscopy relative to control; format: functional; method in brief: as §1
A549 [16] = assay: Cytotoxicity against human A549 cells after 72 hrs by MTT assay; format: functional, cell-based; conditions: A549, 72 h; method in brief: as §2
A2780 [17] = assay: Cell cycle arrest in human A2780 cells assessed as accumulation at G2/M phase at IC50 after 72 hrs by propidium iodide staining-based FACS flow cytometry (reference value: 23.1 +/- 2.5 %); format: functional
A2780 [18] = assay: Cell cycle arrest in human A2780 cells assessed as accumulation at G0/G1 phase at IC50 after 72 hrs by propidium iodide staining-based FACS flow cytometry (reference value: 51 +/- 6.2 %); format: functional
A2780 [19] = assay: Induction of apoptosis in human A2780 cells assessed as change in nuclear morphology at > 200 uM after 3 days by DAPI staining-based fluorescence microscopy relative to control; format: functional; method in brief: as §1
A549 [20] = assay: Induction of apoptosis in human A549 cells assessed as change in nuclear morphology at > 200 uM after 3 days by DAPI staining-based fluorescence microscopy relative to control; format: functional; method in brief: as §1

| Compound | Activity (P388 [1]) [%] | IC50 (P388 [2]) [µM] | Activity (A2780 [3]) | Activity (A2780 [4]) | Activity (A2780 [5]) [%] | IC50 (A2780 [6]) [µM] | Activity (A2780 [7]) [%] | Activity (A2780 [8]) [%] | Activity (A2780 [9]) [%] | Activity (A549 [10]) [%] | Activity (A2780 [11]) [%] | Activity (A2780 [12]) [%] | Activity (A2780 [13]) [%] | Activity (A549 [14]) [%] | Activity (P388 [15]) [%] | IC50 (A549 [16]) [µM] | Activity (A2780 [17]) [%] | Activity (A2780 [18]) [%] | Activity (A2780 [19]) [%] | Activity (A549 [20]) [%] |
| --- | --- | --- | --- | --- | --- | --- | --- | --- | --- | --- | --- | --- | --- | --- | --- | --- | --- | --- | --- | --- |
| CCOc1ccc(NS(=O)(=O)c2ccc(OC)cc2)c2c(Cl)n[nH]c12 | 98 | 0.58 | Active | Active | 23.3 | 1.23 | 36.8 | 11.3 | 69.6 | 34.8 | 8.4 | 10.8 | 10.4 | 64.5 | 47.3 | 5.83 | 26.9 | 62.7 |  |  |
| C=CCn1ncc2c(NS(=O)(=O)c3ccc(C)cc3)ccc(OCC)c21 |  | 51.8 |  |  |  | 61.6 |  |  |  |  |  |  |  |  |  | 100 |  |  |  |  |
| CCOc1ccc(NS(=O)(=O)c2ccc(C)cc2)c2[nH]ncc12 | 56 | 5.7 | Active | Active | 12.5 | 8 |  | 11.6 | 71.4 | 18.8 | 8.2 | 8.9 | 12.6 | 24.9 | 19 | 25.1 | 33.7 | 53.7 | 27 |  |
| Cc1ccc(S(=O)(=O)Nc2ccc3c(Br)nn(S(=O)(=O)c4ccc(C)cc4)c3c2)cc1 |  | 51.3 |  |  |  | 74.7 |  |  |  |  |  |  |  |  |  | 104 |  |  |  |  |
| COc1ccc(S(=O)(=O)Nc2cccc3[nH]nc(Cl)c23)cc1 | 74 | 0.5 | Active | Active | 23.6 | 0.86 | 46.6 | 12.8 | 70.1 | 34.3 | 7.8 | 9.4 | 18 | 70.8 | 11.5 | 1.83 | 25.9 | 56.1 |  |  |
| Cc1ccc(S(=O)(=O)Nc2ccc3c[nH]nc3c2)cc1 |  | 71.3 |  |  |  | 86.6 |  |  |  |  |  |  |  |  |  | > 100 |  |  |  |  |
| Cc1ccc(S(=O)(=O)Nc2cccc3[nH]ncc23)cc1 |  | 85.5 |  |  |  | > 100 |  |  |  |  |  |  |  |  |  | > 100 |  |  |  |  |
| Cc1ccc(S(=O)(=O)Nc2cccc3[nH]nc(Br)c23)cc1 |  | 53.9 |  |  |  | 70.9 |  |  |  |  |  |  |  |  |  | 82.4 |  |  |  |  |
| C=CCn1cc2ccc(NS(=O)(=O)c3ccc(C)cc3)c(OCC)c2n1 |  | 68.9 |  |  |  | > 100 |  |  |  |  |  |  |  |  |  | > 100 |  |  |  |  |
| CCOc1ccc(NS(=O)(=O)c2ccc(C)cc2)c2cn(C)nc12 | 94.3 | 4.19 |  |  | 33.5 | 8.34 |  | 12 | 64.5 | 22.3 | 13.7 | 9.9 | 27.3 |  | 10.3 | 14.4 | 29.3 | 43.5 | 51.5 | 54.3 |
| Cc1ccc(S(=O)(=O)Nc2cccc3c2cnn3C)cc1 | 91.3 | 3.4 | Active | inactive | 7.3 | 6.62 |  | 6.8 | 69.2 | 28 | 15 | 9.1 | 11.3 |  | 37.3 | 6.88 | 23.7 | 65 | 24 | 41.2 |
| CCOc1ccc(NS(=O)(=O)c2ccc(C)cc2)c2c(Br)n[nH]c12 | 87.5 | 5.21 | Active | Active | 12.8 | 10.5 | 34.3 | 8.1 | 71.5 | 2.8 | 10.3 | 10.2 | 14.2 | 32.3 | 9.8 | 17.5 | 24.3 | 61.5 |  |  |
| Cc1ccc(S(=O)(=O)Nc2ccc3c(Br)n[nH]c3c2)cc1 |  | 66.6 |  |  |  | 101 |  |  |  |  |  |  |  |  |  | > 100 |  |  |  |  |
| CCOc1ccc(NS(=O)(=O)c2ccc(C)cc2)c2cn[nH]c12 |  | 43.5 |  |  |  | 55.1 |  |  |  |  |  |  |  |  |  | 58.5 |  |  |  |  |
| C=CCn1cc2ccc(NS(=O)(=O)c3ccc(C)cc3)cc2n1 | 68.7 | 4.41 | Active | Active | 19.3 | 4.89 |  | 11.1 | 72.7 | 51.2 | 5.5 | 10.8 | 9.8 |  | 30 | 11.9 | 24.2 | 66 | 66.5 | 29.2 |
